Laboratory results: ChEMBL document CHEMBL4033712, “Synthesis and biological evaluation of new C-12(α/β)-(N-) sulfamoyl-phenylamino-14-deoxy-andrographolide derivatives as potent anti-cancer agents” (Bioorg Med Chem Lett, 2017)

Assays:
[1] = tested on: HOP-92; experiment: Anticancer activity against human HOP92 cells assessed as cell growth at 10 uM after 48 hrs by sulforhodamine B assay relative to control; format: functional; conditions: HOP-92, 48 h, read-out: Activity
Procedure, shortened: (§1)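 Single-dose NCI-60 panel screen: compound added at 10 µM and the culture incubated 48 h. The end point was read by protein staining with sulforhodamine B. The value is percent growth of treated cells relative to untreated control cells, reported as a mean graph across the panel.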

[2] = tested on: SNB-19; experiment: Anticancer activity against human SNB19 cells assessed as cell growth at 10 uM after 48 hrs by sulforhodamine B assay relative to control; format: functional; conditions: SNB-19, 48 h, read-out: Activity; procedure, shortened: as §1

C=C1CC[C@@H]2[C@](C)(COC(C)=O)[C@H](OC(C)=O)CC[C@@]2(C)[C@H]1CC(Nc1ccc(S(=O)(=O)Nc2nc(C)cc(C)n2)cc1)C1=CCOC1=O (some centres not stated)
growth at 10 µM [1]: 90.1%
growth at 10 µM [2]: 100%
